Screening results: PubChem BioAssay, Sanford-Burnham Center for Chemical Genomics
This is a sample that favours compounds with a hit; in the whole collection about 3% have one here.
SENP8 block-1 – SENP8 (human) protease inhibition; recombinant SENP8, Nedd8 substrate fluorescence; Q96LD8; 0.64% of 360,000 active; AID 602440; inhibition, % at 20 µM; in the data active = inhibition mostly above about 40%, no sharp cut-off; inactive = mostly below about 27%
SENP6 block – SENP6 protease inhibition; Q9GZR1; 1.8% of 330,000 active; Recombinant SENP6 catalytic domain, aminoluciferin luminescence; AID 2599; inhibition, % at 10 µM;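 active = inhibition above about 50% at the single tested dose, limit read from the data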;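 note: plate controls were DMSO wells with enzyme for no effect and DMSO wells lacking enzyme for full effect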
Apaf1 inhib – inhibitors of human Apaf-1 apoptosome. inhibition, % at 20 µM. reconstituted apoptosome caspase-3 activity, DEVD-Rh110 fluorescence. 0.71% of 330,000 active; active = inhibition of at least 40% at 20 µM;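 note: plate controls were DMSO wells for no effect and DEVD-CHO caspase inhibitor wells for full effect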
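Material: cell-free apoptosome with Apaf-1, procaspase-3 and caspase-9; Buffer or medium: Hepes pH 7.5 with detergent and BSA; Reagent: cytochrome c trigger plus (Z-DEVD)2-Rh110 caspase-3 substrate; Times: compound with Apaf-1, dATP, procaspase-3 30 min, then 50 min reaction, room temperature; Technique: Rh110 fluorescence intensity.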
SENP7 inh – SENP7 protease inhibition; recombinant SENP7, Z-RLRGG-aminoluciferin luminescence, 40 min; inhibition, % at 5 µM; 1.5% of 330,000 active; AID 434973;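 active = inhibition above about 50% at the single test dose, limit read from the data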;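 note: plate controls were DMSO with enzyme for no effect and no enzyme buffer wells for full effect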
Target sequence (Q9BQF6 706-1050 limits assumed): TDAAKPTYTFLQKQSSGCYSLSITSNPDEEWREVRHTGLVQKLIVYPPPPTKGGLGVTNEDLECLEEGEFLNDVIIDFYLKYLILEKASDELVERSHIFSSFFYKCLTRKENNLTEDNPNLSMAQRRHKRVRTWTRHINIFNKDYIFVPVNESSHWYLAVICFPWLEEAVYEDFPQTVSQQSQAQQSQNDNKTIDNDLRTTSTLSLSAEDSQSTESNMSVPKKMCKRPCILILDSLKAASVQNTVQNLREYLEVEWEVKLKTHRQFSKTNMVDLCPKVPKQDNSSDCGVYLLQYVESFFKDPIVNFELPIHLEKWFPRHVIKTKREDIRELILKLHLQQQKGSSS
UBC13 inh – human UBC13 polyubiquitination inhibition. P61088. UBC13 polyubiquitin chain formation, TR-FRET. inhibition, % at 20 µM. 0.47% of 330,000 active. AID 485273; in the data active = inhibition above about 45%, passing the limit was not always enough
Target sequence (P61088 whole entry, looked up): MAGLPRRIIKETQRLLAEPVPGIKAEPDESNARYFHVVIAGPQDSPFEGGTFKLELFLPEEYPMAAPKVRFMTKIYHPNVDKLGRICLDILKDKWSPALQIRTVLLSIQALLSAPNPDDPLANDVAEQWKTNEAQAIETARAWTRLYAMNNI
SENP8 block-2 – blocks the human protease SENP8. Q96LD8. purified SENP8, Z-RLRGG-aminoluciferin cleavage, luminescence. inhibition, % at 10 µM. 1.2% of 330,000 active; in the data active = inhibition above about 50%
SENP8 conf – confirmation of human SENP8 protease inhibitors | Recombinant SENP8, Z-RLRGG-aminoluciferin luminescence, 60 min | shares compounds with SENP7 inh | inhibition, % at 12.5 µM | 40% of 6,200 active;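 active = mean inhibition across replicates above about 50%, limit read from the data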
SENP6 confirm – human SENP6 inhibition, confirmed; 58% of 6,200 active; inhibition, % at 12.5 µM; recombinant SENP6, Z-RLRGG-aminoluciferin luminescence; AID 488915; shares compounds with SENP7 inh
SENP7 conf – human SENP7 inhibition, confirmed; inhibition, % at 12.5 µM; AID 488917; shares compounds with SENP7 inh; 69% of 6,200 active; recombinant SENP7, Z-RLRGG-aminoluciferin luminescence, 40 min
Casp3 SENP sel – inhibits human caspase-3 in SENP selectivity test. inhibition, % at 12.5 µM. shares compounds with SENP7 inh. AID 488918. purified caspase-3, Z-DEVD-aminoluciferin luminescence, 60 min. 60% of 6,200 active;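 active = mean inhibition above about 50%, limit read from the data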;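 note: plate controls were enzyme with DMSO for no effect and wells without caspase-3 for full effect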
Target sequence (P42574 28-227 limits assumed): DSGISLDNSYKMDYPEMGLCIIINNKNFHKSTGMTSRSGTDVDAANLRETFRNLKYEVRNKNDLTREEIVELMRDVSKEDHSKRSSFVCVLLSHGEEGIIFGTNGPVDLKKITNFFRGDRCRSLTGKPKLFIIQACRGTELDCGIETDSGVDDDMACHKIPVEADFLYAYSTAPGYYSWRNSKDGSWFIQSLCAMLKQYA
SENP luc ctr – interferes with luciferase luminescence in SENP counter-screen; inhibition, % at 12.5 µM; Pre-incubated SENP8/Z-RLRGG-aminoluciferin, luciferase luminescence interference; 39% of 6,200 active; shares compounds with SENP7 inh; AID 488919;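 active = mean inhibition above about 50% when retested at one dose, limit read from the data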;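 note: plate controls were DMSO wells with completed reaction for no effect and substrate without enzyme for full effect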
Numbers without * were called inactive; i = inactive; ? = inconclusive; . = not tested or not shown.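 Rule for the calls, unless noted: active = mean inhibition above about 50% in the one-dose retest (limit read from the data); inactive = the rest.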

SMILES | SENP8 block-1 | SENP6 block | Apaf1 inhib | SENP7 inh | UBC13 inh | SENP8 block-2 | SENP8 conf | SENP6 confirm | SENP7 conf | Casp3 SENP sel | SENP luc ctr
N#Cc1ccsc1NC(=O)COC(=O)c1ccc(Br)o1 | -38 | 2 | -5 | 0 | -19 | 2 | . | . | . | . | .
COc1ccc(NC(=O)c2ccc(S(=O)(=O)N3CCCC3)cc2)cc1OC | 8 | -17 | -6 | -5 | 6 | 0 | . | . | . | . | .
CC1CN(C=O)CC(C)N1CCN1C(C)CN(C=O)CC1C (centres undefined) | 15 | . | . | . | . | . | . | . | . | . | .
Fc1ccc(-n2nnc(-c3cccnc3)n2)cc1 | 15 | 22 | 2 | 21 | -2 | -6 | . | . | . | . | .
O=C(NNC(=O)C1COc2ccccc2O1)c1ccccc1O (centres undefined) | -233 | -3 | -4 | 4 | 1 | 2 | . | . | . | . | .
CNC(=S)Nc1ccc(-c2nc3ccc(C)cc3s2)cc1 | -392 | 74* | 12 | 50 | 9 | 64* | 41 | 64* | 86* | 40 | 43
CCN(CC(=O)Nc1ccc2c(c1)OCCO2)C(=O)C(C)Oc1ccc(F)cc1 (centres undefined) | 15 | . | . | . | . | . | . | . | . | . | .
O=C(Nc1ccc(Br)cc1)c1ccc2c(c1)OCO2 | -1 | 34 | -2 | 52* | 1 | 6 | 12 | 19 | 70* | 47 | 2
Clc1ccc(-c2nnc(-c3ccccc3)o2)c(Cl)c1 | -6 | 96* | 9 | 97* | 0 | 90* | 85* | 87* | 95* | 88* | 47
Cc1ccc(OCC(O)CNS(=O)(=O)c2ccccc2C(=O)O)cc1 (centres undefined) | 26 | -6 | 8 | 9 | 4 | -3 | . | . | . | . | .
Cc1cc(C(=O)COC(=O)c2cccnc2Cl)c(C)n1CC1CCCO1 (centres undefined) | 9 | 90* | 6 | 93* | -7 | 90* | 95* | 96* | 101* | 98* | 80*
N/C(=N\OC(=O)C1CCCCC1)c1ccccn1 | 15 | 67* | -10 | 68* | 10 | 46 | 61* | 60* | 87* | 89* | 67*
NC(=O)N/N=C/c1ccc([N+](=O)[O-])o1 | 24 | -8 | 6 | 3 | -23 | 5 | . | . | . | . | .
Cc1ccc(/C=N/NC(=O)c2n[nH]c3c2CCCC3)cc1 | 20 | -14 | 12 | 4 | 1 | -5 | . | . | . | . | .
C/C(=N\Nc1nncc2ccccc12)c1cccc(OC(F)F)c1 | 26 | 97* | -2 | 100* | -9 | 89* | 68* | 75* | 82* | 75* | 15
Cc1ccc(N=Nc2cc(C)ccc2N)cc1 | 35 | 99* | 1 | 100* | -51 | 98* | 99* | 100* | 103* | 97* | 96*
Cc1cc2c(n1-c1ccc(C(=O)O)cc1)CCCCC2 | . | -57 | 3 | -6 | -6 | -1 | . | . | . | . | .
O=C(Nc1ccccc1F)c1ccc(CSc2ncccn2)cc1 | 6 | 87* | 0 | 88* | 5 | 83* | 86* | 86* | 96* | 90* | 88*
O=C(CCC(=O)c1ccccc1)NC1CCCN(Cc2ccccc2F)C1 (centres undefined) | 16 | 6 | -5 | 4 | 7 | 0 | . | . | . | . | .
Cc1ccc(-c2csc(NC(=O)c3cccc(S(=O)(=O)N4CCN(C)CC4)c3)n2)cc1 | -43 | -11 | 4 | 4 | 23 | -2 | . | . | . | . | .
O=C(O)CCCc1ccc2c(c1)CCc1ccccc1-2 | -29 | 50* | 4 | -14 | -6 | 34 | 77* | 76* | 88* | 68* | 81*
O=C1C(c2ccc(F)cc2)N(Cc2ccc3c(c2)OCO3)C(=O)CN1C1CCCCCC1 (centres undefined) | 6 | 4 | 25 | 5 | -6 | 4 | . | . | . | . | .
CSc1ccc(C2NN=C(c3ccccc3)S2)cc1 (centres undefined) | -426 | 92* | -1 | 99* | 39 | 93* | 52* | 53* | 38 | 60* | 28
Cc1ccc2nc(-c3ccc(NC(=O)COC(=O)c4ccco4)cc3)sc2c1 | -436 | -12 | 0 | -4 | 4 | -2 | . | . | . | . | .
C=CCOC(=O)c1sc(NC(=O)c2ccc(OC)cc2)nc1C | -126 | -30 | -2 | 69* | 32 | 1 | 14 | 16 | 25 | 15 | 4
SMILES | SENP8 block-1 | SENP6 block | Apaf1 inhib | SENP7 inh | UBC13 inh | SENP8 block-2 | SENP8 conf | SENP6 confirm | SENP7 conf | Casp3 SENP sel | SENP luc ctr
O=C(Nc1ccc(N2CCOCC2)cc1)c1cn2ccccc2n1 | 8 | 96* | 1 | 93* | 11 | 85* | 86* | 86* | 98* | 95* | 15
FC(F)(F)c1cc(CCN2C(=S)NC[C@@H]2Cc2ccccc2)cc(C(F)(F)F)c1 | 11 | -17 | 33 | -10 | 10 | -14 | . | . | . | . | .
O=C(Nc1ccc(F)cc1)C(=O)C1C(=O)Nc2ccccc21 (centres undefined) | 25 | 24 | -15 | 13 | -10 | 1 | . | . | . | . | .
COc1ccc(-c2ccc3oc(-c4ccsc4)cc(=O)c3c2)cn1 | i | 0 | 23 | 70* | 20 | 22 | 17 | 16 | 18 | 15 | 1
CN(C)c1ccc(N=Cc2nc(-c3ccccc3)oc2OC(=O)c2cccc(Cl)c2)cc1 | 25 | 64* | 9 | 72* | -10 | -11 | 6 | 5 | -1 | 26 | 8
CCC(C)C(NC(=O)OCc1ccccc1)C(=O)NCC(c1ccccc1)N(C)C (centres undefined) | 25 | -22 | -3 | 3 | 8 | 0 | . | . | . | . | .
COC(=O)CSc1nnc(-c2sc3ccccc3c2Cl)o1 | -306 | 70* | 3 | 56* | 9 | 28 | -5 | -3 | 5 | 9 | 2
COc1cccc(COC(=O)Nc2ccccc2)c1OC | 3 | . | . | . | . | . | . | . | . | . | .
CCc1ccc(/C=C2/SC(=S)N(CCC(=O)Nc3cccc(C(=O)O)c3)C2=O)cc1 | 21* | 38 | 13 | 52* | -37 | 79* | 28 | 24 | 22 | 32 | 17
O=c1[nH]c(SCc2ccc(Cl)cc2)nc2ccsc12 | . | 78* | 9 | 34 | 1 | 63* | 12 | 67* | 88* | 50 | 7
Cc1ccc(C)c(N2CCN(c3ccc4cc(S(=O)(=O)N5CCCCC5)ccc4n3)CC2)c1 | -286 | -2 | 16 | -11 | ? | -9 | . | . | . | . | .
C=CCn1c(SCC(=O)Nc2ccc(NC(=O)c3ccco3)c(OC)c2)nnc1-c1ccncc1 | 1 | 74* | 10 | 13 | -26 | -4 | -24 | -20 | -11 | -12 | -8
